From the M2OR odorant receptor database

Target: T1, OR2A7 (Homo sapiens) (UniProt Q96R45)
T1 sequence (whole entry): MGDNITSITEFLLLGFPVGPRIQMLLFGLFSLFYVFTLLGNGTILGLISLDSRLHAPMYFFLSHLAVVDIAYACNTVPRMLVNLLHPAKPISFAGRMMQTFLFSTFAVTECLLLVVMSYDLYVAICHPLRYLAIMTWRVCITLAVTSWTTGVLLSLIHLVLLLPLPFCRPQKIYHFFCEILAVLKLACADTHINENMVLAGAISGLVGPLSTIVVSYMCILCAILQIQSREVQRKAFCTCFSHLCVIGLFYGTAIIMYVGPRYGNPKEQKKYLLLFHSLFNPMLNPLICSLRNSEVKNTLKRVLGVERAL
Conditions: stereoisomer not certain
Outline: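 Transient luciferase assays in mammalian cell lines were common, though methods varied by source. The values come from published papers and their supplementary material, with extra details from the original authors when needed. Responsive refers to a measured signal the original authors judged statistically different from baseline, and non-responsive (inactive) to the remainder.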

Odorant receptor agonist call, active:
CC(C=O)Cc1ccc(C(C)(C)C)cc1 (configuration not stated)
CCCCCCCC(=O)[O-].[H+]
CC1=CCC2CC1C2(C)C (configuration not stated)
CCCCCCCCCCCCCCCCCC(=O)[O-].[H+]
CCCCCCCCCCCC(=O)O
CC(C)(C)c1ccccc1

Odorant receptor agonist call, inactive:
Cc1cccc(C)c1C
CCCCCCCCCC(=O)OCC
CCCCCCCCCCCC(=O)OCC
CC(C)=CCCC(C)=CCCC(C)=CCO
CCCCCCCCCCCCCCCCCC(=O)OC
CCCCCCCCCCCCCCC(=O)O
CCC(O)CC
CCC(C)CO (configuration not stated)
C=C(C)C1CC=C(C)CC1 (configuration not stated)
CCCCCCCCCCCCCC(=O)OCC
CCCCC(=O)C(C)=O
CCCCCCCCCCCCCCCC(=O)[O-].[H+]
O=c1ccc2ccccc2o1
CCCCOCC(C)O (configuration not stated)
CCCCCCCCCCCCCC(=O)O
CCC(=O)O
Cc1cnc(C)cn1
CCCCCCCCO
CCCCCCCCCCCCCC(=O)OC
CC(CC=O)c1ccccc1 (configuration not stated)
CCCCCCCCCCCCCCCCCC(=O)OCC
